Experimental data collected from several papers.
Lines come from different studies, so protocols differ.
ABL1: Tyrosine-protein kinase ABL1 (ABL1, Homo sapiens, UniProt P00519)

`C#Cc1n[nH]c2c(-c3cn([C@@H](C)c4ccccn4)c(=O)[nH]c3=O)cc(F)cc12` gave an inhibition of -3.6% (ABL1; enzyme activity; inhibitor; 0.1 µM).
With `Nc1ncc(-c2nc(N3CCOCC3)nc(N3CCOCC3)n2)c(C(F)F)n1` the remaining binding was 89% (Tyrosine-protein kinase ABL1, non-phosphorylated (ABL1, Homo sapiens, UniProt P00519, T315I); binding; competition with immobilised ligand; 10 µM).
`Cc1nn(C)cc1-c1nc2c(N3CCN(Cc4ccc(Cl)cc4)CC3)c(Cl)cnc2[nH]1` gave a remaining binding of 100% (Tyrosine-protein kinase ABL1, phosphorylated (ABL1, Homo sapiens, UniProt P00519); binding; competition with immobilised ligand; 1 µM).
For `Cn1cc(-c2cc(F)cc(N3CCn4c(cc5c4CCCC5)C3=O)c2CO)cc(Nc2ccc(N3CCN(C4COC4)CC3)cn2)c1=O`, the inhibition was 3% (Tyrosine-protein kinase ABL1 (ABL1, Homo sapiens, UniProt P00519, Y253F); enzyme activity; inhibitor; 0.1 µM).
The remaining binding of `N#CC1(c2ccccn2)CCN(Cc2cc(C(=O)O)c(=O)n3ccccc23)CC1` is reported as 91% (Tyrosine-protein kinase ABL1, phosphorylated (ABL1, Homo sapiens, UniProt P00519, H396P); cell-free assay; competition with immobilised ligand; 1 µM).
With `O=c1[nH]c2ccccc2n1C1CCN(Cc2ccc(-c3[nH]c4cc5ncnc5cc4nc3-c3ccccc3)cc2)CC1` the remaining signal was 98.2% (ABL1; cell-free assay; 0.5 µM).
With `Cc1ncc(C)n2nc(/C=C/c3nc(N4CCCC4)cc(N4CCOCC4)n3)nc12` the inhibition was 14% (ABL1; enzyme activity; inhibitor; 10 µM).
`Cn1cc(-c2cccc(N3CCc4c(sc5c4CC(C)(C)C5)C3=O)c2CO)cc(Nc2ccncn2)c1=O` gave an inhibition of -1% (ABL1; enzyme activity; inhibitor; 1 µM).
The remaining binding of `Cn1cncc1[C@@](O)(COc1ccc(C#N)cc1-c1ccc(OC(F)(F)F)cc1)c1ccc(C#N)cc1` is reported as 76% (Tyrosine-protein kinase ABL1, non-phosphorylated (ABL1, Homo sapiens, UniProt P00519, Q252H); cell-free assay; competition with immobilised ligand; 1 µM).
